Data published in ChEMBL document CHEMBL3124867, “Hepatitis C replication inhibitors that target the viral NS4B protein” (J Med Chem, 2014).
In brackets after ≈: the same amount, converted by molar mass.

Key:
[1] = AUC (0 to infinity) in cynomolgus monkey at 5 mg/kg, po by LC/MS/MS analysis; assay type: ADME, organism-based, Macaca fascicularis; set-up: time infinity, dose 5 mg/kg, route oral; settings: plasma
Outline: (§1)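 Oral dose of 5 mg/kg in DMSO/20% HP-β-CD (10:90), with a matching iv group for bioavailability. Plasma concentration–time profiles gave AUC0−∞ and F.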

Cytochrome P450 2C19 = Cytochrome P450 2C19 (Homo sapiens, UniProt P33261); assay: Inhibition of CYP2C19 in human liver microsomes after 10 mins by LC/MS/MS analysis; assay type: ADME
Outline: (§2)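 Cytochrome P450 isozymes 3A4, 1A2, 2C9, 2C19 and 2D6 were tested for inhibition up to 20 μM, with IC50 reported.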

[2] = Plasma protein binding in cynomolgus monkey at 5 uM after 4 hrs by rapid equilibrium dialysis method; assay type: ADME, cell-free, Macaca fascicularis; settings: read-out: PPB (converted)
Hepatitis C virus [3] = assay: Antiviral activity against Hepatitis C virus genotype 1b expressing NS4B V105M mutant infected in human HuH7 cells after 48 hrs by luciferase reporter gene assay; assay type: functional, organism-based, Hepacivirus hominis; settings: Huh-7, 48 h
[4] = Half life in CD rat at 1 mg/kg, iv by LC/MS/MS analysis; assay type: ADME, organism-based; set-up: dose 1 mg/kg, route intravenous; settings: in vivo
Outline: (§3)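 Intravenous dose of 1 mg/kg in DMSO/20% HP-β-CD (10:90) (n = 4). Clearance, Vdss and t1/2 were derived from the plasma concentration–time profiles.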

[5] = Clearance in cynomolgus monkey at 1 mg/kg, iv by LC/MS/MS analysis; assay type: ADME, organism-based, Macaca fascicularis; set-up: dose 1 mg/kg, route intravenous; settings: in vivo; outline: as §3
[6] = Volume of distribution at steady state in CD rat at 1 mg/kg, iv by LC/MS/MS analysis; assay type: ADME, organism-based; set-up: dose 1 mg/kg, route intravenous; settings: in vivo, read-out: Vdss; outline: as §3
Liver microsome [7] = assay: Drug metabolism in human liver microsomes assessed as generation of reactive metabolites at 10 uM after 30 mins by glutathione-trapping assay; assay type: ADME; settings: 0.5 h
Outline: (§4)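 Rat and human liver microsomes were incubated with compound, and a glutathione-trapping assay was used to detect reactive metabolites.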

[8] = Clearance in CD-1 mouse at 1 mg/kg, iv by LC/MS/MS analysis; assay type: ADME, organism-based; set-up: dose 1 mg/kg, route intravenous; settings: in vivo; outline: as §3
Cytochrome P450 3A4 = Cytochrome P450 3A4 (Homo sapiens, UniProt P08684); assay: Inhibition of CYP3A4 in human liver microsomes after 7 mins by LC/MS/MS analysis; assay type: ADME; outline: as §2
[9] = Plasma protein binding in beagle dog at 5 uM after 4 hrs by rapid equilibrium dialysis method; assay type: ADME, cell-free, Canis lupus familiaris; settings: read-out: PPB (converted)
[10] = Plasma protein binding in human at 5 uM after 4 hrs by rapid equilibrium dialysis method; assay type: ADME, cell-free; settings: read-out: PPB (converted)
[11] = Plasma protein binding in CD-1 mouse at 5 uM after 4 hrs by rapid equilibrium dialysis method; assay type: ADME, cell-free; settings: read-out: PPB (converted)
[12] = Half life in beagle dog at 1 mg/kg, iv by LC/MS/MS analysis; assay type: ADME, organism-based, Canis lupus familiaris; set-up: dose 1 mg/kg, route intravenous; settings: in vivo; outline: as §3
[13] = Oral bioavailability in CD-1 mouse at 5 mg/kg by LC/MS/MS analysis; assay type: ADME, organism-based; settings: in vivo; outline: as §1
[14] = Half life in cynomolgus monkey at 1 mg/kg, iv by LC/MS/MS analysis; assay type: ADME, organism-based, Macaca fascicularis; set-up: dose 1 mg/kg, route intravenous; settings: in vivo; outline: as §3
[15] = Lipophilicity, log D of the compound by chromatographic analysis; assay type: physicochemical
Outline: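 Lipophilicity was measured chromatographically and reported as ChromLogD; ≥6 replicates.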

Cytochrome P450 2C9 = Cytochrome P450 2C9 (Homo sapiens, UniProt P11712); assay: Inhibition of CYP2C9 in human liver microsomes after 10 mins by LC/MS/MS analysis; assay type: ADME; outline: as §2
[16] = Half life in CD-1 mouse at 1 mg/kg, iv by LC/MS/MS analysis; assay type: ADME, organism-based; set-up: dose 1 mg/kg, route intravenous; settings: in vivo; outline: as §3
[17] = Volume of distribution at steady state in CD-1 mouse at 1 mg/kg, iv by LC/MS/MS analysis; assay type: ADME, organism-based; set-up: dose 1 mg/kg, route intravenous; settings: in vivo, read-out: Vdss; outline: as §3
Hepatitis C virus [18] = assay: Antiviral activity against Hepatitis C virus genotype 1a infected in human HuH7 cells after 48 hrs by luciferase reporter gene assay; assay type: functional, organism-based, Hepacivirus hominis; settings: subtype 1a, Huh-7, 48 h
[19] = Clearance in CD rat at 1 mg/kg, iv by LC/MS/MS analysis; assay type: ADME, organism-based; set-up: dose 1 mg/kg, route intravenous; settings: in vivo; outline: as §3
[20] = Displacement of [3H]-3-(1-(3-chloro-6-isopropyl-8-(trifluoromethyl)imidazo[1,2-a]pyridine-2-carbonyl)piperidin-4-yl)oxazolidin-2-one from HCV genotype 1b C-terminal His-tagged NS4B (1 to 261 aa) expressed in baculovirus infected SF9 cells after overnight incubation; set-up: species or system Hepatitis C virus subtype 1b
[21] = Clearance in beagle dog at 1 mg/kg, iv by LC/MS/MS analysis; assay type: ADME, organism-based, Canis lupus familiaris; set-up: dose 1 mg/kg, route intravenous; settings: in vivo; outline: as §3
[22] = Plasma protein binding in CD rat at 5 uM after 4 hrs by rapid equilibrium dialysis method; assay type: ADME, cell-free; settings: read-out: PPB (converted)
[23] = AUC (0 to infinity) in CD rat at 5 mg/kg, po by LC/MS/MS analysis; assay type: ADME, organism-based; set-up: time infinity, dose 5 mg/kg, route oral; settings: plasma; outline: as §1
Hepatitis C virus [24] = assay: Antiviral activity against Hepatitis C virus genotype 1b expressing NS4B H94N mutant infected in human HuH7 cells after 48 hrs by luciferase reporter gene assay; assay type: functional, organism-based, Hepacivirus hominis; settings: Huh-7, 48 h
[25] = AUC (0 to infinity) in beagle dog at 5 mg/kg, po by LC/MS/MS analysis; assay type: ADME, organism-based, Canis lupus familiaris; set-up: time infinity, dose 5 mg/kg, route oral; settings: plasma; outline: as §1
Hepatitis C virus [26] = assay: Antiviral activity against Hepatitis C virus genotype 1b infected in human HuH7 cells after 48 hrs by luciferase reporter gene assay; assay type: functional, organism-based, Hepacivirus hominis; settings: Huh-7, 48 h
Cytochrome P450 1A2 = target: T1, Cytochrome P450 1A2 (Homo sapiens, UniProt P05177); assay: Inhibition of CYP1A2 in human liver microsomes after 10 mins by LC/MS/MS analysis; assay type: ADME; outline: as §2
T1 sequence (P05177 whole entry): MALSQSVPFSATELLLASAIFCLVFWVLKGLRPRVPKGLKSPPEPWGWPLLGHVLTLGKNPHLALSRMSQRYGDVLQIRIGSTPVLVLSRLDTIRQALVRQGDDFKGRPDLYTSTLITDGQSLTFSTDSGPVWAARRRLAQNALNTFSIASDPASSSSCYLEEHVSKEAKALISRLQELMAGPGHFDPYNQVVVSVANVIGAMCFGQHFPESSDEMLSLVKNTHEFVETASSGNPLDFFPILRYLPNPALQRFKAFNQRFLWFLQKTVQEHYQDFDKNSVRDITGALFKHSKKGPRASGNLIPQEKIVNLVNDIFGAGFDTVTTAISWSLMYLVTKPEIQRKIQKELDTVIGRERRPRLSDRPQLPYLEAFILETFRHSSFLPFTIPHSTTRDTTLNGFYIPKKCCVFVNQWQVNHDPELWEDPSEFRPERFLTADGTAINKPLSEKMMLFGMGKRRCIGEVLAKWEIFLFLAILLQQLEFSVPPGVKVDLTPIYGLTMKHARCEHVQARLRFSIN

[27] = Oral bioavailability in beagle dog at 5 mg/kg by LC/MS/MS analysis; assay type: ADME, organism-based, Canis lupus familiaris; settings: in vivo; outline: as §1
Cytochrome P450 2D6 = Cytochrome P450 2D6 (Homo sapiens, UniProt P10635); assay: Inhibition of CYP2D6 in human liver microsomes after 10 mins by LC/MS/MS analysis; assay type: ADME; outline: as §2
[28] = Volume of distribution at steady state in cynomolgus monkey at 1 mg/kg, iv by LC/MS/MS analysis; assay type: ADME, organism-based, Macaca fascicularis; set-up: dose 1 mg/kg, route intravenous; settings: in vivo, read-out: Vdss; outline: as §3
[29] = Volume of distribution at steady state in beagle dog at 1 mg/kg, iv by LC/MS/MS analysis; assay type: ADME, organism-based, Canis lupus familiaris; set-up: dose 1 mg/kg, route intravenous; settings: in vivo, read-out: Vdss; outline: as §3
[30] = Aqueous solubility in fasted state simulated intestinal fluid at pH 6.5 by LC/UV analysis; assay type: physicochemical
[31] = Oral bioavailability in CD rat at 5 mg/kg by LC/MS/MS analysis; assay type: ADME, organism-based; settings: in vivo; outline: as §1
[32] = AUC (0 to infinity) in CD-1 mouse at 5 mg/kg, po by LC/MS/MS analysis; assay type: ADME, organism-based; set-up: time infinity, dose 5 mg/kg, route oral; settings: plasma; outline: as §1
Liver microsome [33] = assay: Drug metabolism in rat liver microsomes assessed as generation of reactive metabolites at 10 uM after 30 mins by glutathione-trapping assay; assay type: ADME; settings: 0.5 h; outline: as §4
[34] = Oral bioavailability in cynomolgus monkey at 5 mg/kg by LC/MS/MS analysis; assay type: ADME, organism-based, Macaca fascicularis; settings: in vivo; outline: as §1

Cytochrome P450 2C19, sequence (P33261 whole entry): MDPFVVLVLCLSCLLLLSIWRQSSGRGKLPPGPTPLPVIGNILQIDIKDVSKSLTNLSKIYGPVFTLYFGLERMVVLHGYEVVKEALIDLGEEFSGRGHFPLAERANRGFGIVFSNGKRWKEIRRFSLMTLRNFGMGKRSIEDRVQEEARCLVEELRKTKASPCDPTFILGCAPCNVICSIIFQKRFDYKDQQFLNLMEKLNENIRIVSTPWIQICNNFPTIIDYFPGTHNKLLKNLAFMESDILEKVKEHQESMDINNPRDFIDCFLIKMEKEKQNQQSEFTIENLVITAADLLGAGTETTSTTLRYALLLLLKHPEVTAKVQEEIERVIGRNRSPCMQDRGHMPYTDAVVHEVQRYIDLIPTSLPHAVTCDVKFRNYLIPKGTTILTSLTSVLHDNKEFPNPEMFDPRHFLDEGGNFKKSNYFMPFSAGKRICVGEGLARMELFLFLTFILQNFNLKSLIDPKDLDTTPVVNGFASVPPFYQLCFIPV
Cytochrome P450 3A4, sequence (P08684 whole entry): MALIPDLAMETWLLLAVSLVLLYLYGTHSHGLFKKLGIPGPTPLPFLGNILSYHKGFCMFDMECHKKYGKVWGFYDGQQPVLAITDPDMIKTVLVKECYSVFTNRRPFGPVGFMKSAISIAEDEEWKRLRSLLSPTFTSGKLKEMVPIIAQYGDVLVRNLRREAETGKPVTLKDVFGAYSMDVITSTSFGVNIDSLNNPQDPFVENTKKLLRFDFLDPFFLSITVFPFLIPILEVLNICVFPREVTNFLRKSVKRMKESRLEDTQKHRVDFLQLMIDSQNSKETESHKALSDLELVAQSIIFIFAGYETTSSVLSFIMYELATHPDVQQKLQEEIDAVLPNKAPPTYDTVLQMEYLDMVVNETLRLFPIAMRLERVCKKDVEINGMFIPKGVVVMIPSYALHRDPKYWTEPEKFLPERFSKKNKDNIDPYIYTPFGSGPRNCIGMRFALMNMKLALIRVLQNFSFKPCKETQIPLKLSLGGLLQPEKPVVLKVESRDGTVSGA
Cytochrome P450 2C9, sequence (P11712 whole entry): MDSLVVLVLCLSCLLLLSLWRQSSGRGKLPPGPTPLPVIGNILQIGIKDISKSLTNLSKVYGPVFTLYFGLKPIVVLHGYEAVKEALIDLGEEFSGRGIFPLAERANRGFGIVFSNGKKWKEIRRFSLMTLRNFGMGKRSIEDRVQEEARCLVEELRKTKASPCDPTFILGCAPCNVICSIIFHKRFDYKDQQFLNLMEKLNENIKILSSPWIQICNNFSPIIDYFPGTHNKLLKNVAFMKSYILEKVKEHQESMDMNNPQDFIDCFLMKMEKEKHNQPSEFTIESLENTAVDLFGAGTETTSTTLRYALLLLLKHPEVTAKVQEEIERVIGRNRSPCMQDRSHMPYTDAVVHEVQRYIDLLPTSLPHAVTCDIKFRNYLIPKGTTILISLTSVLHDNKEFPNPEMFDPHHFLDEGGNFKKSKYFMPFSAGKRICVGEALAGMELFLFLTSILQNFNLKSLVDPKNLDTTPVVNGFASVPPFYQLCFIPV
Cytochrome P450 2D6, sequence (P10635 whole entry): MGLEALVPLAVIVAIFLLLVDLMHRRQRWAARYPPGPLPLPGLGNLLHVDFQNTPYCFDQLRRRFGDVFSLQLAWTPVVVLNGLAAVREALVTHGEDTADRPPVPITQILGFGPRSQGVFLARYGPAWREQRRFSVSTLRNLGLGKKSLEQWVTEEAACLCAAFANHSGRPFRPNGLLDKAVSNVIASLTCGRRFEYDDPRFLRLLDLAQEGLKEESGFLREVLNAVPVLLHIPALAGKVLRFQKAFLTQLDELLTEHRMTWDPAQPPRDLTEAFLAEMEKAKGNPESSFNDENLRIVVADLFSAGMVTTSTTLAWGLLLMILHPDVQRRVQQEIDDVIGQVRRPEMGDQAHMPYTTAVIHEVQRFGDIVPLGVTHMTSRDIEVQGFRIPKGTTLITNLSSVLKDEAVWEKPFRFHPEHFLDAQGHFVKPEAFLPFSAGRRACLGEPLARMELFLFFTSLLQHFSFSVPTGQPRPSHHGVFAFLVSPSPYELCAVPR

## O=C(c1nn2c(C(F)(F)F)cc(C3CC3)cc2c1Cl)N1CCN([C@H]2C[C@@H]3C[C@@H]3[C@@H]2O)C(=O)C1
[1]
  AUC(0-inf): 25000 ng·h/mL
Cytochrome P450 2C19
  IC50: > 20000 nM
[2]
  fraction unbound at 4 h, 5 µM: 0.09
Hepatitis C virus [3]
  EC50: 38 nM
[4]
  half-life: 2 h
[5]
  clearance: 3 mL/min/kg
[6]
  Vd: 2 L/kg
Liver microsome [7]
  Stability: Stable
[8]
  clearance: 19 mL/min/kg
Cytochrome P450 3A4
  IC50: > 20000 nM
[9]
  fraction unbound at 4 h, 5 µM: 0.07
[10]
  fraction unbound at 4 h, 5 µM: 0.06
[11]
  fraction unbound at 4 h, 5 µM: 0.03
[12]
  half-life: 2 h
[13]
  bioavailability: 12%
[14]
  half-life: 4 h
[15]
  chromatographic logD: 4.6
Cytochrome P450 2C9
  IC50: > 20000 nM
[16]
  half-life: 0.4 h
[17]
  Vd: 0.6 L/kg
Hepatitis C virus [18]
  EC50: 0.6 nM
[19]
  clearance: 25 mL/min/kg
[20]
  IC50: 8 nM
[21]
  clearance: 6 mL/min/kg
[22]
  fraction unbound at 4 h, 5 µM: 0.04
[23]
  AUC(0-inf): 3100 ng·h/mL
Hepatitis C virus [24]
  EC50: 5 nM
[25]
  AUC(0-inf): 25000 ng·h/mL
Hepatitis C virus [26]
  EC50: 0.3 nM
Cytochrome P450 1A2
  IC50: > 20000 nM
[27]
  bioavailability: > 100%
Cytochrome P450 2D6
  IC50: > 20000 nM
[28]
  Vd: 0.7 L/kg
[29]
  Vd: 0.7 L/kg
[30]
  solubility: 310 µg/mL (≈ 642 µM)
[31]
  bioavailability: 92%
[32]
  AUC(0-inf): 1000 ng·h/mL
Liver microsome [33]
  Stability: Stable
[34]
  bioavailability: 97%
